Data reported in ChEMBL document CHEMBL4706708, “Improving the solubility of anti-proliferative thieno[2,3-b]quinoline-2-carboxamides” (Bioorg Med Chem, 2021).
Converted amounts (≈) assume the structure as drawn.

Key:
HCT-116 [1] = assay: Antiproliferative activity against human HCT-116 cells assessed as cell growth at 1 uM measured after 3 days by [3H]-thymidine incorporation assay relative to control; assay type: functional; conditions: HCT-116, 72 h, time 3 day, read-out: Activity
How it was run: (§1)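 HCT116 and MDA-MB-231 cells from ATCC, seeded at 3000 cells/well, exposed to inhibitor for three days; 0.04 µCi 3H-thymidine added per well 5 h before harvest onto glass fibre filters, incorporation counted by scintillation and expressed relative to untreated controls. Triplicate wells, at least two independent experiments. Single-point screen at 1 µM; IC50 determined from varying concentrations.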

MDA-MB-231 [2] = assay: Antiproliferative activity against human MDA-MB-231 cells assessed as cell growth inhibition measured after 3 days by [3H]-thymidine incorporation assay; assay type: functional, cell-based; how it was run: as §1
HCT-116 [3] = assay: Antiproliferative activity against human HCT-116 cells assessed as cell growth inhibition measured after 3 days by [3H]-thymidine incorporation assay; assay type: functional, cell-based; how it was run: as §1
[4] = Thermodynamic solubility of compound in water measured after 15 mins RP-HPLC analysis; assay type: physicochemical; conditions: read-out: Therm_solubility
MDA-MB-231 [5] = assay: Antiproliferative activity against human MDA-MB-231 cells assessed as cell growth at 1 uM measured after 3 days by [3H]-thymidine incorporation assay relative to control; assay type: functional; conditions: MDA-MB-231, 72 h, time 3 day, read-out: Activity; how it was run: as §1
[6] = Stability in water measured after 15 mins RP-HPLC analysis; assay type: physicochemical; conditions: buffer, 0.25 h

| Compound | IC50 (MDA-MB-231 [2]) | IC50 (HCT-116 [3]) | solubility thermodynamic at 0.25 h [4] | Stabilty [6] | growth at 1 µM (HCT-116 [1]) | growth at 1 µM (MDA-MB-231 [5]) |
| --- | --- | --- | --- | --- | --- | --- |
| Cc1c(Cl)cccc1NC(=O)c1sc2nc3c(cc2c1N)CN(Cc1ccccc1)CC3 | 150 nM | 193 nM | 0.77 µg/mL (≈ 1.66 µM) | – | 2.3% | 4% |
| CC(=O)c1cc2c(N)c(C(=O)Nc3cccc4c3OCCO4)sc2nc1C | – | – | 0.26 µg/mL (≈ 0.678 µM) | Unstable | 72.5% | 104% |
| Cc1nc2sc(C(=O)Nc3cccc4ccccc34)c(N)c2cc1C(C)O (stereo not drawn) | 81 nM | 171 nM | 2.21 µg/mL (≈ 5.85 µM) | – | 1.7% | 9.9% |
| Cc1c(Cl)cccc1NC(=O)c1sc2nc3c(cc2c1N)CN(C)CC3 | – | – | 0.44 µg/mL (≈ 1.14 µM) | Unstable | 101% | 95.3% |
| Cc1c(Br)cccc1NC(=O)c1sc2nc3c(cc2c1N)CN(Cc1ccccc1)CC3 | 122 nM | 151 nM | 0.61 µg/mL (≈ 1.2 µM) | – | 1% | 3.5% |
| Cc1c(NC(=O)c2sc3nc4c(cc3c2N)CN(Cc2ccccc2)CC4)cccc1C(F)(F)F | > 1000 nM | > 1000 nM | 1.31 µg/mL (≈ 2.64 µM) | – | 69.7% | 61.5% |
| CC(=O)c1cc2c(N)c(C(=O)Nc3ccccc3)sc2nc1C | – | – | 3 µg/mL (≈ 9.22 µM) | – | 109% | 120% |
| Cc1cccc(NC(=O)c2sc3nc4c(cc3c2N)CN(Cc2ccccc2)CC4)c1C | 162 nM | 201 nM | 1.72 µg/mL (≈ 3.89 µM) | – | 1.5% | 4% |
| Cc1nc2sc(C(=O)Nc3cccc(Cl)c3C)c(N)c2cc1C(C)O (stereo not drawn) | 76 nM | 72 nM | 2.41 µg/mL (≈ 6.41 µM) | – | 2.2% | 11.7% |

Continued, in another order:

| IC50 (MDA-MB-231 [2]) | IC50 (HCT-116 [3]) | solubility thermodynamic at 0.25 h [4] | Stabilty [6] | Compound | growth at 1 µM (HCT-116 [1]) | growth at 1 µM (MDA-MB-231 [5]) |
| --- | --- | --- | --- | --- | --- | --- |
| – | – | 0.13 µg/mL (≈ 0.366 µM) | – | COc1ccc(NC(=O)c2sc3nc(C)c(C(C)=O)cc3c2N)cc1 | 82.9% | 84.6% |
| 506 nM | 422 nM | 0.68 µg/mL (≈ 1.92 µM) | – | CC(=O)c1cc2c(N)c(C(=O)Nc3cccc(C)c3C)sc2nc1C | 2.1% | 8.9% |
| 644 nM | 640 nM | 3.97 µg/mL (≈ 8.55 µM) | – | Nc1c(C(=O)Nc2cccc3ccccc23)sc2nc3c(cc12)CN(Cc1ccccc1)CC3 | 4.7% | 19.3% |
| – | – | 1.49 µg/mL (≈ 4.39 µM) | – | CC(=O)c1cc2c(N)c(C(=O)Nc3ccccc3C)sc2nc1C | 110% | 97.1% |
| – | – | 0.26 µg/mL (≈ 0.691 µM) | Unstable | CC(=O)c1cc2c(N)c(C(=O)Nc3ccnc4ccccc34)sc2nc1C | 102% | 91.6% |
| – | – | 1.52 µg/mL (≈ 4.11 µM) | – | COc1cccc(NC(=O)c2sc3nc(C)c(C(C)=O)cc3c2N)c1C | 96.8% | 99.7% |
| 633 nM | 591 nM | 1.08 µg/mL (≈ 2.88 µM) | – | CC(=O)c1cc2c(N)c(C(=O)Nc3cccc4ccccc34)sc2nc1C | 7.8% | 13.6% |
| 219 nM | 183 nM | 1.15 µg/mL (≈ 2.75 µM) | – | CC(=O)c1cc2c(N)c(C(=O)Nc3cccc(Br)c3C)sc2nc1C | 4% | 11% |
| 636 nM | 573 nM | 1.63 µg/mL (≈ 4.36 µM) | – | CC(=O)c1cc2c(N)c(C(=O)Nc3cccc(Cl)c3C)sc2nc1C | 10% | 13.7% |
| – | – | 1.15 µg/mL (≈ 3.08 µM) | Unstable | Cc1c(Cl)cccc1NC(=O)c1sc2nc3c(cc2c1N)COCC3 | 78.1% | 50.9% |
